# Source: ChEMBL document CHEMBL1156678, “A new class of analgesic agents toward prostacyclin receptor inhibition: synthesis, biological studies and QSAR analysis of 1-hydroxyl-2-substituted phenyl-4,4,5,5-tetramethylimidazolines” (Eur J Med Chem, 2008)
# Tests used:
# [1] = tested on: Mus musculus; assay: Analgesic activity in ICR mouse assessed as pain threshold variation at 0.013 mmol/kg, ip after 120 mins by tail flick test relative to control; assay type: functional
# Method in brief: (§1)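 Male ICR mice (25 ± 2 g), kept on a 12/12 h light/dark cycle at 21 ± 2 °C for one day before use. Each received a single i.p. injection in 0.2 ml saline + 0.01 ml DMSO + 0.02 ml Tween-80. Vehicle-only mice served as controls. Basal tail-flick threshold was measured four times (BPT). Thresholds were then read every 30 min for 150 min. PTV = (post-dose threshold − BPT)/BPT. n = 10, x ± SD.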
# [2] = tested on: Mus musculus; assay: Thrombotic toxicity in ICR mouse assessed as tail bleeding time at 1.3 mmol/kg, ip after 5 mins; assay type: organism-based; conditions: in vivo
# Method in brief: (§2)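 Male ICR mice (25 ± 2 g) were kept one day on a 12/12 h light/dark cycle at 21 ± 2 °C. Each received a single i.p. dose of 1.30 mmol/kg in saline/DMSO/Tween-80 (0.2/0.01/0.02 ml), or the solvent only. The restrained mouse had 1 mm cut from the tail before dosing and at 5, 15, 30 and 60 min. Bleeding time (s) is reported as mean ± SD.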
# [3] = tested on: Mus musculus; assay: Analgesic activity in ICR mouse assessed as pain threshold variation at 0.13 mmol/kg, ip after 60 mins by tail flick test relative to control; assay type: functional; method in brief: as §1
# [4] = tested on: Mus musculus; assay: Analgesic activity in ICR mouse assessed as pain threshold variation at 0.13 mmol/kg, ip after 120 mins by tail flick test; assay type: functional; method in brief: as §1
# [5] = tested on: Mus musculus; assay: Analgesic activity in ICR mouse assessed as pain threshold variation at 0.13 mmol/kg, ip after 90 mins by tail flick test relative to control; assay type: functional; method in brief: as §1
# [6] = tested on: Mus musculus; assay: Analgesic activity in ICR mouse assessed as pain threshold variation at 0.0013 mmol/kg, ip after 120 mins by tail flick test relative to control; assay type: functional; method in brief: as §1
# [7] = tested on: Mus musculus; assay: Thrombotic toxicity in ICR mouse assessed as tail bleeding time at 1.3 mmol/kg, ip after 15 mins; assay type: organism-based; conditions: in vivo, 0.25 h; method in brief: as §2
# [8] = tested on: Mus musculus; assay: Analgesic activity in ICR mouse assessed as pain threshold variation at 0.13 mmol/kg, ip after 150 mins by tail flick test; assay type: functional; method in brief: as §1
# [9] = tested on: Mus musculus; assay: Analgesic activity in ICR mouse assessed as pain threshold variation at 0.0013 mmol/kg, ip after 90 mins by tail flick test relative to control; assay type: functional; method in brief: as §1
# [10] = tested on: Mus musculus; assay: Analgesic activity in ICR mouse assessed as pain threshold variation at 0.13 mmol/kg, ip after 30 mins by tail flick test relative to control; assay type: functional; method in brief: as §1
# [11] = Cardiovascular toxicity in rat aorta assessed as inhibition of noradrenaline-induced vasoconstriction at 5 mM relative to control; assay type: tissue-based; conditions: isolated rat aorta
# Method in brief: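 Rat aortic strips were contracted with noradrenaline, washed, stabilized for 30 min, and contracted again. At peak contraction, compound was added (final 5 × 10^-3 M) or vehicle alone. The relaxant response was recorded as percentage inhibition of the contraction.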
# [12] = tested on: Mus musculus; assay: Thrombotic toxicity in ICR mouse assessed as tail bleeding time at 1.3 mmol/kg, ip after 30 mins; assay type: organism-based; conditions: in vivo, 0.5 h; method in brief: as §2
# [13] = tested on: Mus musculus; assay: Analgesic activity in ICR mouse assessed as pain threshold variation at 0.0013 mmol/kg, ip after 60 mins by tail flick test relative to control; assay type: functional; method in brief: as §1
# [14] = tested on: Mus musculus; assay: Analgesic activity in ICR mouse assessed as pain threshold variation at 0.013 mmol/kg, ip after 30 mins by tail flick test relative to control; assay type: functional; method in brief: as §1
# [15] = tested on: Mus musculus; assay: Analgesic activity in ICR mouse assessed as pain threshold variation at 0.013 mmol/kg, ip after 150 mins by tail flick test relative to control; assay type: functional; method in brief: as §1
# [16] = tested on: Mus musculus; assay: Analgesic activity in ICR mouse assessed as pain threshold variation at 0.0013 mmol/kg, ip after 30 mins by tail flick test relative to control; assay type: functional; method in brief: as §1
# [17] = tested on: Mus musculus; assay: Analgesic activity in ICR mouse assessed as pain threshold variation at 0.013 mmol/kg, ip after 60 mins by tail flick test relative to control; assay type: functional; method in brief: as §1
# [18] = tested on: Mus musculus; assay: Analgesic activity in ICR mouse assessed as pain threshold variation at 0.013 mmol/kg, ip after 90 mins by tail flick test relative to control; assay type: functional; method in brief: as §1
# [19] = tested on: Mus musculus; assay: Thrombotic toxicity in ICR mouse assessed as tail bleeding time at 1.3 mmol/kg, ip after 60 mins; assay type: organism-based; conditions: in vivo, 1 h; method in brief: as §2
# [20] = tested on: Mus musculus; assay: Analgesic activity in ICR mouse assessed as pain threshold variation at 0.0013 mmol/kg, ip after 150 mins by tail flick test relative to control; assay type: functional; method in brief: as §1
structure (smiles),measurement,setting,value
CC1(C)N=C(c2ccc(Br)cc2)N(O)C1(C)C,Activity,[1],52.98%
same,Activity,[2],118 s
same,Activity,[3],89.78%
same,Activity,[4],75.77%
same,Activity,[5],75.18%
same,Activity,[6],31.87%
same,Activity,[7],119 s
same,Activity,[8],70.19%
same,Activity,[9],34.49%
same,Activity,[10],29.02%
same,inhibition at 5000 µM,[11],18.4%
same,Activity,[12],118 s
same,Activity,[13],43.9%
same,Activity,[14],19.33%
same,Activity,[15],47.7%
same,Activity,[16],11.32%
same,Activity,[17],68.89%
same,Activity,[18],53.75%
same,Activity,[19],120 s
same,Activity,[20],26.57%
